Screening data deposited in PubChem BioAssay by several laboratories.
Sampled rows, rich in hits. Any-hit rate of the full collection: about 2.3%.
ABCG2 inh – human ABCG2 inhibition, ABCB1 as counter-screen; IgMXP3 cells, JC-1 efflux, flow cytometry; inhibition, % at 6.6 µM; actives 0.1% (n = 190,000); AID 1325;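 active = inhibition above 80%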;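 also: 0% = DMSO and 100% = nicardipine control wells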
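Incubation: cells with compound and JC-1, 10 min at 25 °C, rotating, no wash / Test system: IgMXP3 (ABCG2) plus far-red-tagged CCRF-Adr (ABCB1) cells / Compound dosing: one concentration, 6.6 µM final / Also added: JC-1 fluorescent substrate / Evaluation: efflux inhibition in percent versus controls / Detection: flow cytometry, 530 nm JC-1 signal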
ABCB1 inh – human ABCB1 inhibition, ABCG2 as counter-screen; inhibition, % at 6.6 µM; CCRF-Adr cells, JC-1 efflux, flow cytometry; AID 1326; P08183; actives 0.067% (n = 190,000); in the data active = inhibition above about 40%;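 also: 0% = vehicle and 100% = reference inhibitor; higher value means more JC-1 retained so stronger ABCB1 efflux block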
Target sequence (P08183 whole entry, looked up): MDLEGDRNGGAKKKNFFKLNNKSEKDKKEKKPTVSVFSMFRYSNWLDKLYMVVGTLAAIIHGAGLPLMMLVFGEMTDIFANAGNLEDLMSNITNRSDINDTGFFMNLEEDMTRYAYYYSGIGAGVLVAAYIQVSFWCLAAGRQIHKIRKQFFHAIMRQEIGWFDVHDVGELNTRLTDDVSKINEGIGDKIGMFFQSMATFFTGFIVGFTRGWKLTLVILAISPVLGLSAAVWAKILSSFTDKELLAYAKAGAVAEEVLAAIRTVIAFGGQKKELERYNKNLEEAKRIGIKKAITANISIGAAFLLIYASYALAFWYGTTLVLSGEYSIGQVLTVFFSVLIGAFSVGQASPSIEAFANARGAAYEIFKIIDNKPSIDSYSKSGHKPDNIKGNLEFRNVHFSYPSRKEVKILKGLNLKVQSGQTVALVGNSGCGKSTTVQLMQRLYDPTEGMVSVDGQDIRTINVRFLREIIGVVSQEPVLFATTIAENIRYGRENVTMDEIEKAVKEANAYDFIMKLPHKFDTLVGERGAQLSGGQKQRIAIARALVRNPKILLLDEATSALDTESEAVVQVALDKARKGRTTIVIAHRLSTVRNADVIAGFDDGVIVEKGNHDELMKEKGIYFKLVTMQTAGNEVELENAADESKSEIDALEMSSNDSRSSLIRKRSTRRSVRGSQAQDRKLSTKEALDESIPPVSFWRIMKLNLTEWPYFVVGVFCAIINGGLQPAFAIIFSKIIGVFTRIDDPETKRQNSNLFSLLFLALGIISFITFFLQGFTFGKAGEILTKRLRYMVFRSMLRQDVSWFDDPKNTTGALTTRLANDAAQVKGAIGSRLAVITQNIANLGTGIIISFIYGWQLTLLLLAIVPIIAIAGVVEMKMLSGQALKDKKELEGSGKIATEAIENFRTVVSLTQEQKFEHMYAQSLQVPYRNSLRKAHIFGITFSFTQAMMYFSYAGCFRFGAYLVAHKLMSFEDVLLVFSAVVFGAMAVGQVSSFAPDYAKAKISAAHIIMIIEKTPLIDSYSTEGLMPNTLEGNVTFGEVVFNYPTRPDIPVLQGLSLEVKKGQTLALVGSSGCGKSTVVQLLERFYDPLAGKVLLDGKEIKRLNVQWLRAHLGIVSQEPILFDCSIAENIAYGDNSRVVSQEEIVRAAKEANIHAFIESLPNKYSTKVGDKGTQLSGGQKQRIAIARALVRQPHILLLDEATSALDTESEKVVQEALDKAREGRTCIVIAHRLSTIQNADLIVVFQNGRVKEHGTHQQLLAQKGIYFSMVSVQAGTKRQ
Arbovirus inh – arbovirus infection inhibition. arbovirus infection cell-based antiviral screen. inhibition, % at 10 µM. actives 0.37% (n = 200,000). AID 1251; in the data active = inhibition above about 30%
RAM inhibit – blocks the yeast RAM network; S. cerevisiae dse1pr::URA3 reporter, 5-FOA growth OD615, 2 d; analog-sensitive cbk1-as2 kinase mutant strain; inhibition, % at 50 µM; actives 1.8% (n = 190,000); AID 868;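 active = inhibition above a set limit, 3 SD over mean compound inhibition, cut at about 8.4% in these data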;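 also: 0% = DMSO-only wells with no growth and 100% = 10 µM 1-NA-PP1 full growth; inhibition rescues growth on 5-FOA so higher OD means more RAM inhibition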
Numbers without * were called inactive; . = not tested or not shown.

SMILES	ABCG2 inh	ABCB1 inh	Arbovirus inh	RAM inhibit
N#CC1=C(N)N2C(=C(C#N)C1c1ccc(Br)cc1)Nc1ccccc12 (stereo not drawn)	0	0	-9	6
Cc1cccc(Nc2nnc(SCC(=O)NCc3cccs3)s2)c1	12	1	-6	8.5*
O=C(OCc1cccc([N+](=O)[O-])c1)c1ccc2ccccc2n1	3	0	-1	9.6*
Cc1cccc(C)c1-n1cccc1/C=C1/C(=N)N2C(=NC1=O)SN=C2S(C)(=O)=O	-4	-1	59*	8
CC(O)CN=c1cc(-c2ccccc2)oc2ccc(Cl)cc12 (stereo not drawn)	5	1	-17	2
O=C(CCc1nnc(CCCCc2ccccc2)o1)NCc1cc(F)ccc1F	0	0	-4	11*
CCc1nc(-c2ccc(-c3ccc(OC)cc3)nc2OC)no1	17	-1	-9	2
Cc1ccc(C(=O)NC2CC3CCCC(C2)N3C(=O)NC2CCCCC2)cc1 (stereo not drawn)	1	1	1	2
CC(C)CC(=O)Nc1cccc(-c2csc(-c3ccccc3)n2)c1	10	1	-28	10*
C=CCc1cccc(/C=N/NC(=O)CCC(=O)Nc2ccc(F)cc2)c1O	1	-1	-35	2
N#Cc1c(-c2ccccc2)nc(SCC(=O)Nc2nnc(C(F)(F)F)s2)[nH]c1=O	-1	0	73*	2
COC(=O)c1cc(=O)n(CCc2ccc(OC)cc2)c(=Nc2ccc(F)c(Cl)c2)s1	2	0	-45	9.5*
Cc1cc(C=C2C(=O)c3ccccc3C2=O)c(C)n1-c1ccc(C(=O)O)cc1	1	0	2	5
C/C(=C\C(=O)c1ccccc1)NCc1ccc(F)cc1	9	0	-8	0
COc1cccc(CN(CC2CCCO2)S(=O)(=O)c2ccc(S(=O)(=O)NCC3CCCO3)cc2)c1OC (stereo not drawn)	4	2	-11	0
COn1c(SCc2cccc(Cl)c2)nc2ccccc2c1=O	5	1	1	5
N#Cc1c(-c2ccccc2)nc(SCC(=O)N(c2ccccc2)c2ccccc2)[nH]c1=O	-2	-1	33*	8
CCCCC(=O)Nc1sc2c(c1C(=O)OCC)CCC(C=O)=C2Cl	6	2	-43	9.2*
COc1ccc(/C=N/NC(=O)c2ccc(Cn3cc([N+](=O)[O-])cn3)o2)c(OC)c1C	17	2	-9	9.5*
O=C(Nc1ccc(OC(F)F)c(Cl)c1)C(c1ccccc1)c1ccccc1	22	1	10	9.6*
O=C(Cc1cccs1)NCc1ccc(F)cc1	2	1	-5	2
CC1CCC2C(=O)N(c3cccc(OS(=O)(=O)c4ccccc4)c3)C(=O)C2C1 (stereo not drawn)	7	2	2	9.4*
Cc1nn(Cc2ccccc2)c(Cl)c1C(=O)OCc1nnc(-c2ccc(Cl)cc2)o1	2	0	-6	8.6*
O=C(NC(=S)Nc1nc2ccccc2s1)c1cccs1	3	1	5	6
CCOC(=O)c1c(NC(=O)CSc2nnc(C)s2)sc2c1CCC(C)C2 (stereo not drawn)	14	1	-5	8.9*
SMILES	ABCG2 inh	ABCB1 inh	Arbovirus inh	RAM inhibit
COC(=O)c1nn(-c2ccccc2)c(Cl)c1/C=N/OCc1ccc(C)cc1	19	2	10	10*
CCOC(=O)CSc1nc2ccccc2c(=O)n1CC1COc2ccccc2O1 (stereo not drawn)	2	1	2	4
COC(=O)c1sccc1N/N=C/c1cccc(Oc2ccccc2)c1	1	0	5	8.5*
CCOc1ccc(-n2c(SCC(=O)Nc3cc(OC)c([N+](=O)[O-])cc3C)nc3ccccc32)cc1	10	24	54*	6
Cc1cc(C)cc(NC(=S)NCc2ccc3[nH]c4c(c3c2)CCCC4)c1	0	-1	-25	3
CC1=CSC2=NC(=O)/C(=C\c3cccn3-c3ccccc3)C(=N)N12	10	0	-3	7
CN(C)/C=N/c1nc2nccc(-c3cccs3)n2n1	7	0	1	2
Cc1ccc(NC(=O)Cn2nnc(-c3ccccc3NC(=O)c3cccs3)n2)cc1	4	1	-21	8.4*
CCOc1ccc(CNC(=O)CCn2c(=O)oc3ccccc32)cc1	0	0	5	3
O=C(c1cc(COc2c(F)cccc2F)on1)N1CCC(c2ccccc2Cl)C1 (stereo not drawn)	3	-1	0	8.4*
O=C(O)c1cc(/C=C/c2ccc(N3CCOCC3)cc2)nc2ccccc12	-1	0	-9	1
COc1ccc(NC(=O)Cn2nnc(-c3ccccc3NS(=O)(=O)c3ccc(OC)cc3)n2)cc1	-3	-1	-11	9.5*
COC(=O)c1[nH]c(C)c(/C(O)=C2\C(=O)C(=O)N(CCN(C)C)C2c2ccc(C)o2)c1C (stereo not drawn)	0	0	0	-1
CCNc1nc(SCCOc2ccc(Cl)cc2Cl)nc(N(C)C)n1	3	0	30*	2
CCCn1nc(NC(=O)c2ccccn2)c2cc3cc(C)ccc3nc21	4	1	5	9.2*
CCn1c(SCc2nc3ccccc3c(=O)[nH]2)nnc1-c1cccnc1	2	0	3	-1
COc1c(F)c(F)c(C(=O)Nc2ccc3oc(-c4ccncc4)nc3c2)c(F)c1F	5	0	-1	8.9*
Cc1ccc(C(=O)NC(=S)Nc2cccc(NC(=O)c3ccccc3)c2)cc1[N+](=O)[O-]	-3	0	-16	10*
COc1ccccc1NC(=S)N/N=C1\CC(C)(C)Oc2ccc(O)cc21	1	0	4	2
Cc1ccc(C(=O)N/C(=C\c2ccco2)C(=O)NCc2cccnc2)cc1	2	1	5	0
Cc1cc(C)c(S(=O)(=O)Nc2ccc(O)cc2)c(C)c1	-1	0	-6	-1
CS(=O)(=O)N(CC(=O)Nc1ccccc1Sc1ccccc1)c1cccc(Br)c1	0	1	-10	11*
Cc1cc(C)c2nc(NNC(=O)c3cc(=O)c4ccccc4o3)sc2c1	-3	-1	3	9.5*
COc1ccc(S(=O)(=O)N[C@@H](C)C(=O)OCC(=O)Nc2cc3oc4ccccc4c3cc2OC)cc1	1	0	-6	9.6*
CCN(CC)C(=O)[C@]1(c2ccccc2)C[C@@H]1CN	-1	.	1	.
SMILES	ABCG2 inh	ABCB1 inh	Arbovirus inh	RAM inhibit
COc1ccc(CC(=O)OCC(=O)N2N=C(c3ccccc3)CC2c2ccc(OC)cc2)cc1 (stereo not drawn)	30	14	13	8.9*
Cn1ncc(C#N)c1NC(=O)C1CC(c2ccc(Cl)cc2)=NO1 (stereo not drawn)	1	0	-2	1
Cc1c(Cl)c([N+](=O)[O-])nn1CCCC(=O)Nc1c(Cl)cccc1Cl	11	11	1	9.9*
CCCOc1ccc(-c2nc(C#N)c(N3CCN(C)CC3)o2)cc1	1	1	-8	0
Cc1cccc(C)c1N1CCN(S(=O)(=O)c2ccc(F)cc2)CC1	1	1	14	9.2*
O=C(C/C=N/OCc1ccc(F)cc1Cl)c1cnc(-c2ccccc2)s1	0	0	8	9.7*
